Data published in ChEMBL document CHEMBL4339200, “Structure-based Discovery of Phenyl (3-Phenylpyrrolidin-3-yl)sulfones as Selective, Orally Active RORγt Inverse Agonists” (ACS Med Chem Lett, 2019).
The source made the active and inactive calls. The calls are words filed in the database; no cut-off is given here.

Assays:
[1] = target: T1, Oxysterols receptor LXR-beta (Homo sapiens, UniProt P55055); test: Agonist activity at LXRbeta (unknown origin) expressed in African green monkey CV1 cells; assay type: cell-based
T1 sequence (P55055 whole entry): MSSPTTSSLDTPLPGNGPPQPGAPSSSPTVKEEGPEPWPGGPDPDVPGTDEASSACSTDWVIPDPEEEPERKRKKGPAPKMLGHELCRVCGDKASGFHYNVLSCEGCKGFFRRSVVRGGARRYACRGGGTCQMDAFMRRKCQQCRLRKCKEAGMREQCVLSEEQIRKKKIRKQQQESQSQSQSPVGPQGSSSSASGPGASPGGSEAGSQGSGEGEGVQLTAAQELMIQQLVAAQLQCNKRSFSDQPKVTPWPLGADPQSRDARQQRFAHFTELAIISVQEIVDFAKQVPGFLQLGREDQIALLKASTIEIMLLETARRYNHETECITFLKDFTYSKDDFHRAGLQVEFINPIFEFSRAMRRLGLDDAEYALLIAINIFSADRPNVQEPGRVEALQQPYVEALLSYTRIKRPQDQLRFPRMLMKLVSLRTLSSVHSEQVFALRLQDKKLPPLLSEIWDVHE

[2] = Protein binding in human plasma assessed as unbound fraction; assay type: ADME, cell-free
[3] = target: T2, Nuclear receptor ROR-beta (Homo sapiens) (UniProt Q92753); test: Agonist activity at GAL4-fused RORbeta LBD (200 to 559 residues) (unknown origin) expressed in human Jurkat cells measured after 18 hrs by native IL17 promoter driven steady-glo luciferase assay; assay type: cell-based
T2 sequence (whole entry): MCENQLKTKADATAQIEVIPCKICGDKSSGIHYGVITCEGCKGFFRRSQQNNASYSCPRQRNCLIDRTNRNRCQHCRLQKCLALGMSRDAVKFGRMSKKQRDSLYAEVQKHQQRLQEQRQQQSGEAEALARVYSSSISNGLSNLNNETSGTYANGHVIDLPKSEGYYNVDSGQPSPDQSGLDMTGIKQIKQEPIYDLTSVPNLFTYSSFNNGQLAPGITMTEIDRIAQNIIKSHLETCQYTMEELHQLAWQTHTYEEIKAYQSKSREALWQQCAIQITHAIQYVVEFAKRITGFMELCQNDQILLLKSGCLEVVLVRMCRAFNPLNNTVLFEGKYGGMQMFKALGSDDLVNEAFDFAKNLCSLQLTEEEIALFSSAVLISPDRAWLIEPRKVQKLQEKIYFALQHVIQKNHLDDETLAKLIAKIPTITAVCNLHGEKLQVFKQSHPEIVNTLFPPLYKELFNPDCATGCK

[4] = target: T3, Cytochrome P450 1A2 (Homo sapiens, UniProt P05177); test: Inhibition of CYP1A2 (unknown origin); assay type: ADME
T3 sequence (P05177 whole entry): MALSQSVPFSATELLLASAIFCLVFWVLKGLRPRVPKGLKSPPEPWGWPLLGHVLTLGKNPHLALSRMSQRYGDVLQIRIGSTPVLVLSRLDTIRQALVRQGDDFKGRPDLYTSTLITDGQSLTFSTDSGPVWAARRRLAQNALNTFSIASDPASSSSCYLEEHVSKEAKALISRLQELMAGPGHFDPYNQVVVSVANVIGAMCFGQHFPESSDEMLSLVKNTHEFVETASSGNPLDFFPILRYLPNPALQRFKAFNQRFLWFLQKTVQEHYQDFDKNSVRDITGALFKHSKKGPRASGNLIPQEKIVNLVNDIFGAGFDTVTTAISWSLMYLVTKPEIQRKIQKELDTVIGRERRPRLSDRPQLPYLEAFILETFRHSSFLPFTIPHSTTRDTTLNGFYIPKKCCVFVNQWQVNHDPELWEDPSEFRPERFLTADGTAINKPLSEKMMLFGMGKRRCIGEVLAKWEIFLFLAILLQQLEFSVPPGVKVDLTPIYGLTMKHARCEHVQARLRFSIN

[5] = target: Cytochrome P450 2D6 (Homo sapiens, UniProt P10635); test: Inhibition of CYP2D6 (unknown origin); assay type: ADME
Cytochrome P450 2D6, sequence (P10635 whole entry): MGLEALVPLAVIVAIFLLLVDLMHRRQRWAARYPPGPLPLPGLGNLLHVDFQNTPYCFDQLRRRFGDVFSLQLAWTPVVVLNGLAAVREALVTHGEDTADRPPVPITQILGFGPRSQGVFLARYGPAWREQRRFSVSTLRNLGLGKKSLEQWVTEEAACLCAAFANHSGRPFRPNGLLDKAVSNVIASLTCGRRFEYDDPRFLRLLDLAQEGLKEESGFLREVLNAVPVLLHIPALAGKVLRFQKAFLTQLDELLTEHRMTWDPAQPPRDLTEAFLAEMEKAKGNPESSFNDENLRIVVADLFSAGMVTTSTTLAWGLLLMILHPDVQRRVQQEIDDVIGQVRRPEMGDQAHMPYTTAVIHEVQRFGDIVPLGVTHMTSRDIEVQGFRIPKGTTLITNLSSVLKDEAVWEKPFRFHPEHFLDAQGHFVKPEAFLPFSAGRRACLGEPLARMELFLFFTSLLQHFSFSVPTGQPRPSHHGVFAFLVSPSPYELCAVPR

[6] = target: T4, Cytochrome P450 2C8 (Homo sapiens, UniProt P10632); test: Inhibition of CYP2C8 (unknown origin); assay type: ADME
T4 sequence (P10632 whole entry): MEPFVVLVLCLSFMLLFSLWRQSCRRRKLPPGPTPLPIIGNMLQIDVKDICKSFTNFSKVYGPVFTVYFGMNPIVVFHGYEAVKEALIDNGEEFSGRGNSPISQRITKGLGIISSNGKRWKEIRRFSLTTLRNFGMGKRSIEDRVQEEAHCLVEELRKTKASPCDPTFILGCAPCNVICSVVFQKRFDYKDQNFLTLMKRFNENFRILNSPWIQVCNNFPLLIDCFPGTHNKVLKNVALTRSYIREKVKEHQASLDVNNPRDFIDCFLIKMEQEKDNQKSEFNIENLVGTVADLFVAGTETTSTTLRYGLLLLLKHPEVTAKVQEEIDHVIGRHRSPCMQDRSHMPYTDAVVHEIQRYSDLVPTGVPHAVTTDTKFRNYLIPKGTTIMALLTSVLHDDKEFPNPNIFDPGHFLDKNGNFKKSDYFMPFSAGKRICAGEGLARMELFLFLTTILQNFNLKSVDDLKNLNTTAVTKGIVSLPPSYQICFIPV

[7] = Half life in Balb/c mouse at 2 mg/kg, iv; assay type: ADME, organism-based; conditions: in vivo
Summary of the method: (§1)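 Balb/c mice given a single intravenous dose of 2 mg/kg or an oral dose of 10 mg/kg. Plasma exposure was followed to derive Cmax, Tmax, AUC, t1/2, clearance, Vss and oral bioavailability (F).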

[8] = AUC in Balb/c mouse at 10 mg/kg, po; assay type: ADME, organism-based; conditions: in vivo; summary of the method: as §1
[9] = Oral bioavailability in Balb/c mouse at 10 mg/kg; assay type: ADME, organism-based; conditions: in vivo; summary of the method: as §1
[10] = test system: Mus musculus; test: Inhibition of IL2/IL23-induced IL17F production in C57BL/6 mouse at 50 mg/kg, po bid treated 30 mins prior to 24 hrs IL2 challenge followed by IL2/IL23 addition at 0,7 and 23 hrs measured after 7 hrs post last IL2/IL23 challenge relative to control; assay type: functional; conditions: C57BL/6, po
Summary of the method: (§2)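 Naive mice were challenged three times with IL-2 plus IL-23 (first at 0 and 7 h) and dosed orally bid at 5, 15 or 50 mg/kg. Serum cytokines were measured 7 h after the final IL-2/IL-23 administration. An anti-IL-23 antibody served as positive control.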

[11] = test system: Mus musculus; test: Inhibition of IL2/IL23-induced IL17A production in po bid dosed C57BL/6 mouse treated 30 mins prior to 24 hrs IL2 challenge followed by IL2/IL23 addition at 0,7 and 23 hrs measured after 7 hrs post last IL2/IL23 challenge; assay type: functional, organism-based; summary of the method: as §2
[12] = test system: Mus musculus; test: Inhibition of IL2/IL23-induced GM-CSF production in po bid dosed C57BL/6 mouse treated 30 mins prior to 24 hrs IL2 challenge followed by IL2/IL23 addition at 0,7 and 23 hrs measured after 7 hrs post last IL2/IL23 challenge; assay type: functional, organism-based; summary of the method: as §2

- EC50 [1]: > 7.5 µM
- fraction unbound [2]: 0.037
- Activity [3]: inactive
- IC50 [4]: > 20 µM
- IC50 [5]: > 20 µM
- IC50 [6]: 0.68 µM
- half-life [7]: 7.2 h
- AUC [8]: 36.6 µM·h
- bioavailability [9]: 99%
SMILES: O=C(O)[C@H]1CC[C@H](C(=O)N2CC[C@](c3ccc(C(F)(C(F)(F)F)C(F)(F)F)cc3)(S(=O)(=O)c3ccc(F)cc3)C2)CC1
- inhibition in vivo at 50 mg/kg [10]: 98%
- inhibition [11]: Dose-dependent effect
- inhibition [12]: Dose-dependent effect
